Source: ChEMBL document CHEMBL1126902, “Synthesis, chemical reactivity, and antitumor evaluation of congeners of carmethizole hydrochloride, an experimental "acylated vinylogous carbinolamine" tumor inhibitor” (J Med Chem, 1993)

Assays:
P388 [1] = test: Percent increase in life span of dying mice tested in vivo at 49.5 mg/kg against ip implanted P388 Leukemia in mice; format: functional; details: Mus musculus, route intraperitoneal
Procedure, shortened: (§1)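 Portage-CD2F1 female mice inoculated ip with ascitic fluid carrying ca. 5.2×10^6 P388 leukemia cells. Drug given ip daily on days 1-5, starting 24 h after inoculation, dosed by average body weight. %ILS is from the median day of death of dying mice versus controls.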

[2] = Change in tumor cell population in ip implanted LOX amelanotic melanoma in mice after administration of compound at 24.75 mg/kg; format: functional, Mus musculus; details: route intraperitoneal
Procedure, shortened: (§2)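 Female CD2F1 mice were implanted ip with ascitic fluid holding ca. 1.7×10^6 LOX cells. Dosing was ip on days 1, 5 and 9, starting 24 h after implantation, by exact body weight, as a solution or suspension in saline plus Tween 80, freshly prepared daily. KE is the net log change in viable tumor cells from start to end of treatment. Bracketed KE assumes Poisson survival, with 60-day survivors tumor-free.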

P388 [3] = test: Change in tumor cell population in ip implanted P388 Leukemia in mice after administration of compound at 99 mg/kg; format: functional, Mus musculus; details: route intraperitoneal
Procedure, shortened: (§3)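 P388 leukemia: ascitic fluid with ca. 5.2×10^6 cells inoculated ip into Portage-CD₂F₁ female mice. Drug given ip on days 1-5, starting 24 h after inoculation, dosed by average body weight. Vehicle was saline plus Tween 80, as a solution or suspension. KE = net log change in viable tumor cells from start to end of treatment.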

P388 [4] = test: Percent increase in life span of dying mice tested in vivo at 99 mg/kg against ip implanted P388 Leukemia in mice; format: functional; details: Mus musculus, route intraperitoneal
Procedure, shortened: (§4)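 Portage-CD2F1 female mice were inoculated ip with ascitic fluid containing ca. 5.2×10^6 P388 leukemia cells. Drug was given ip daily on days 1-5, starting 24 h after inoculation, and dosed by average body weight. %ILS was calculated from the median day of death of dying mice versus controls.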

[5] = Change in tumor cell population in ip implanted LOX amelanotic melanoma in mice after administration of compound at 99 mg/kg; format: functional, Mus musculus; details: route intraperitoneal; procedure, shortened: as §2
P388 [6] = test: Percent increase in life span of dying mice tested in vivo at 12.4 mg/kg against ip implanted P388 Leukemia in mice; format: functional; details: Mus musculus, route intraperitoneal; procedure, shortened: as §1
[7] = Change in tumor cell population in ip implanted LOX amelanotic melanoma in mice after administration of compound at 198 mg/kg; format: functional, Mus musculus; details: route intraperitoneal; procedure, shortened: as §2
P388 [8] = test: Percent increase in life span of dying mice tested in vivo at 24.8 mg/kg against ip implanted P388 Leukemia in mice; format: functional; details: Mus musculus, route intraperitoneal; procedure, shortened: as §1
[9] = Percent increase in life span of dying mice tested in vivo at 198 mg/kg against ip implanted LOX amelanotic melanoma in mice (60-day survivors); format: functional; details: Mus musculus, 1440 h, route intraperitoneal
Procedure, shortened: (§5)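 Female CD2F1 mice implanted ip with ascitic fluid carrying ca. 1.7×10^6 LOX amelanotic melanoma cells. Drug given ip on days 1, 5 and 9, starting 24 h after implant, dosed by exact body weight; solutions or suspensions made fresh daily. %ILS is from the median day of death of dying mice versus controls, excluding 60-day survivors.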

[10] = Change in tumor cell population in ip implanted LOX amelanotic melanoma in mice after administration of compound at 49.5 mg/kg; format: functional, Mus musculus; details: route intraperitoneal; procedure, shortened: as §2
[11] = Percent increase in life span of dying mice tested in vivo at 99 mg/kg against ip implanted LOX amelanotic melanoma in mice (60-day survivors); format: functional; details: Mus musculus, 1440 h, route intraperitoneal
Procedure, shortened: (§6)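 Nude CD2F1 female mice were implanted ip with ascitic fluid containing ca. 1.7×10^6 LOX amelanotic melanoma cells. Drug was given ip on days 1, 5 and 9, starting 24 h after implantation, and dosed by exact body weight. Solutions or suspensions were made fresh daily in saline plus Tween 80. %ILS was calculated from the median day of death of dying mice versus controls, excluding 60-day survivors.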

P388 [12] = test: Change in tumor cell population in ip implanted P388 Leukemia in mice after administration of compound at 49.5 mg/kg; format: functional, Mus musculus; details: route intraperitoneal; procedure, shortened: as §3
[13] = Percent increase in life span of dying mice tested in vivo at 24.75 mg/kg against ip implanted LOX amelanotic melanoma in mice (60-day survivors); format: functional; details: Mus musculus, 1440 h, route intraperitoneal; procedure, shortened: as §5
[14] = Percent increase in life span of dying mice tested in vivo at 49.5 mg/kg against ip implanted LOX amelanotic melanoma in mice (60-day survivors); format: functional; details: Mus musculus, 1440 h, route intraperitoneal; procedure, shortened: as §5
P388 [15] = test: Change in tumor cell population in ip implanted P388 Leukemia in mice after administration of compound at 12.4 mg/kg; format: functional, Mus musculus; details: route intraperitoneal
Procedure, shortened: (§7)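 Female Portage-CD2F1 mice were inoculated ip with ascitic fluid holding ca. 5.2×10^6 P388 cells. Dosing was ip on days 1-5, starting 24 h after inoculation, by average body weight, as a solution or suspension in saline plus Tween 80. KE is the net log change in viable tumor cell population from start to end of the treatment period.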

P388 [16] = test: Change in tumor cell population in ip implanted P388 Leukemia in mice after administration of compound at 24.8 mg/kg; format: functional, Mus musculus; details: route intraperitoneal; procedure, shortened: as §7
[17] = Change in tumor cell population in ip implanted LOX amelanotic melanoma in mice after administration of compound at 174 mg/kg; format: functional, Mus musculus; details: route intraperitoneal; procedure, shortened: as §2
[18] = Change in tumor cell population in ip implanted LOX amelanotic melanoma in mice after administration of compound at 87 mg/kg; format: functional, Mus musculus; details: route intraperitoneal; procedure, shortened: as §2
[19] = Change in tumor cell population in ip implanted LOX amelanotic melanoma in mice after administration of compound at 21.75 mg/kg; format: functional, Mus musculus; details: route intraperitoneal; procedure, shortened: as §2
P388 [20] = test: Percent increase in life span of dying mice tested in vivo at 21.8 mg/kg against ip implanted P388 Leukemia in mice; format: functional; details: Mus musculus, route intraperitoneal; procedure, shortened: as §1
[21] = Change in tumor cell population in ip implanted LOX amelanotic melanoma in mice after administration of compound at 43.5 mg/kg; format: functional, Mus musculus; details: route intraperitoneal; procedure, shortened: as §2
P388 [22] = test: Percent increase in life span of dying mice tested in vivo at 10.9 mg/kg against ip implanted P388 Leukemia in mice; format: functional; details: Mus musculus, route intraperitoneal; procedure, shortened: as §1
P388 [23] = test: Percent increase in life span of dying mice tested in vivo at 87 mg/kg against ip implanted P388 Leukemia in mice; format: functional; details: Mus musculus, route intraperitoneal; procedure, shortened: as §4
[24] = Percent increase in life span of dying mice tested in vivo at 174 mg/kg against ip implanted LOX amelanotic melanoma in mice (60-day survivors); format: functional; details: Mus musculus, 1440 h, route intraperitoneal; procedure, shortened: as §5
P388 [25] = test: Change in tumor cell population in ip implanted P388 Leukemia in mice after administration of compound at 10.9 mg/kg; format: functional, Mus musculus; details: route intraperitoneal; procedure, shortened: as §7
P388 [26] = test: Change in tumor cell population in ip implanted P388 Leukemia in mice after administration of compound at 43.5 mg/kg; format: functional, Mus musculus; details: route intraperitoneal; procedure, shortened: as §7
P388 [27] = test: Change in tumor cell population in ip implanted P388 Leukemia in mice after administration of compound at 87 mg/kg; format: functional, Mus musculus; details: route intraperitoneal; procedure, shortened: as §3
P388 [28] = test: Percent increase in life span of dying mice tested in vivo at 43.5 mg/kg against ip implanted P388 Leukemia in mice; format: functional; details: Mus musculus, route intraperitoneal; procedure, shortened: as §1
[29] = Percent increase in life span of dying mice tested in vivo at 21.75 mg/kg against ip implanted LOX amelanotic melanoma in mice (60-day survivors); format: functional; details: Mus musculus, 1440 h, route intraperitoneal; procedure, shortened: as §5
[30] = Percent increase in life span of dying mice tested in vivo at 43.5 mg/kg against ip implanted LOX amelanotic melanoma in mice (60-day survivors); format: functional; details: Mus musculus, 1440 h, route intraperitoneal; procedure, shortened: as §5
P388 [31] = test: Change in tumor cell population in ip implanted P388 Leukemia in mice after administration of compound at 21.8 mg/kg; format: functional, Mus musculus; details: route intraperitoneal; procedure, shortened: as §7
[32] = Percent increase in life span of dying mice tested in vivo at 87 mg/kg against ip implanted LOX amelanotic melanoma in mice (60-day survivors); format: functional; details: Mus musculus, 1440 h, route intraperitoneal; procedure, shortened: as §6

Work on `CCC[S+]([O-])c1nc(COC(=O)NC)c(COC(=O)NC)n1C` (configuration not stated) yielded an ILS at 49.5 mg/kg (P388 [1]) of 27%, a KE [2] of 1.7 and a KE (P388 [3]) of 0.9. For the same molecule, the ILS at 99 mg/kg (P388 [4]) was 27%, the KE [5] was 1.6 and the ILS at 12.4 mg/kg (P388 [6]) was 10%. For the same molecule, the KE [7] was 0.8, the ILS at 24.8 mg/kg (P388 [8]) was 25% and the ILS at 198 mg/kg [9] was 21%. For the same molecule, the KE [10] was 1, the ILS at 99 mg/kg [11] was 1% and the KE (P388 [12]) was 0.9. For the same molecule, the ILS at 24.75 mg/kg [13] was -2%, the ILS at 49.5 mg/kg [14] was 15% and the KE (P388 [15]) was 1.4. It also gave a KE (P388 [16]) of 1.
`CCSc1nc(COC(=O)NC)c(COC(=O)NC)n1C` gave a KE [17] of -2.5, a KE [18] of -2.1 and a KE [19] of -0.2. For the same molecule, the ILS at 21.8 mg/kg (P388 [20]) was 56%, the KE [21] was -0.5 and the ILS at 10.9 mg/kg (P388 [22]) was 47%. For the same molecule, the ILS at 87 mg/kg (P388 [23]) was 99%, the ILS at 174 mg/kg [24] was 95% and the KE (P388 [25]) was -0.6. For the same molecule, the KE (P388 [26]) was -1.9, the KE (P388 [27]) was -4.3 and the ILS at 43.5 mg/kg (P388 [28]) was 64%. It also gave an ILS at 21.75 mg/kg [29] of 44%, an ILS at 43.5 mg/kg [30] of 52% and a KE (P388 [31]) of -1.3. It also gave an ILS at 87 mg/kg [32] of 85%.
